Results reported in ChEMBL document CHEMBL1124196, “Etodolac, a novel antiinflammatory agent. The syntheses and biological evaluation of its metabolites” (J Med Chem, 1988).

System: not listed separately
Experiment: Evaluated in vitro for its ability to inhibit prostaglandin E2 production in cultured chondrocyte cells at 25 mg/kg dose
Assay type: functional, organism-based
Details: Rattus norvegicus

Structure (SMILES) | IC50
CCc1cccc2c3c([nH]c12)C(CC)(CC(=O)O)OCC3=O (stereo not drawn) | 0.185 µM
CCc1cccc2c3c(n(C)c12)C(CC)(CC(=O)O)OCC3 (stereo not drawn) | 25 µM
CCc1cccc2c3c([nH]c12)C(CC)(CC(=O)O)OCC3NC(N)=O (stereo not drawn) [4-UREIDOETODOLAC] | > 100 µM
CCc1cc(O)cc2c3c([nH]c12)C(CC)(CC(=O)O)OCC3 (stereo not drawn) [6-HYDROXYETODOLAC] | 6.5 µM
CCC1(CC(=O)O)OCCc2c1[nH]c1c(C(C)O)cccc21 (stereo not drawn) [8-(1-HYDROXYETHYL)ETODOLAC] | 2 µM
CCc1cccc2c3c([nH]c12)C(CC)(CC(=O)O)OCC3 (stereo not drawn) [ETODOLAC] | 0.025 µM

System: Rattus norvegicus
Experiment: Evaluated for the inhibition of adjuvant-induced hind paw edema in rats at 25 mg/kg dose
Assay type: functional
Details: not given
Outline: (§1)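 Male Sprague-Dawley rats (180-200 g), groups of 10; 0.1 mL Freund's complete adjuvant (0.5 mg killed, dried Mycobacterium butyricum in mineral oil) intradermally into left hindpaw. Compound or vehicle (0.5% Tween 80 in water) by gastric lavage just before FCA (day 0) and at 24 and 48 h. Paw volume by plethysmometer before FCA and on day 3; % inhibition of mean edema versus control.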

Structure (SMILES) | inhibition in vivo at 25 mg/kg
CCc1cccc2c3c([nH]c12)C(CC)(CC(=O)O)OCC3=O (stereo not drawn) | 21%
CCc1cccc2c3c(n(C)c12)C(CC)(CC(=O)O)OCC3 (stereo not drawn) | 11%
CCc1cc(O)cc2c3c([nH]c12)C(CC)(CC(=O)O)OCC3 (stereo not drawn) [6-HYDROXYETODOLAC] | 10%
CCC1(CC(=O)O)OCCc2c1[nH]c1c(C(C)O)cccc21 (stereo not drawn) [8-(1-HYDROXYETHYL)ETODOLAC] | 14%
CCc1cccc2c3c([nH]c12)C(CC)(CC(=O)O)OCC3 (stereo not drawn) [ETODOLAC] | 65%

System: Rattus norvegicus
Experiment: Evaluated for the inhibition of adjuvant-induced hind paw edema in rats at 12 mg/kg dose
Assay type: functional
Details: not given
Outline: as §1

Structure (SMILES) | inhibition in vivo at 12 mg/kg
CCc1c(O)ccc2c3c([nH]c12)C(CC)(CC(=O)O)OCC3 (stereo not drawn) [7-HYDROXYETODOLAC] | 8%

System: not listed separately
Experiment: Evaluated in vitro for its ability to inhibit prostaglandin E2 production in cultured chondrocyte cells at 12 mg/kg dose
Assay type: functional, organism-based
Details: Rattus norvegicus

Structure (SMILES) | IC50
CCc1c(O)ccc2c3c([nH]c12)C(CC)(CC(=O)O)OCC3 (stereo not drawn) [7-HYDROXYETODOLAC] | 50 µM
